# ChEMBL document CHEMBL1140876, “Synthesis and antibacterial property of quinolines with potent DNA gyrase activity” (2009)
# The source made the active and inactive calls. The rule behind the calls is not given here.
# What was measured:
# [1] = system: Klebsiella pneumoniae; experiment: Antimicrobial activity against Klebsiella pneumoniae at 10 ug after 24 hrs by disk diffusion method; type: functional; details: read-out: IZ
# Procedure, shortened: (§1)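 Inoculum made in 0.85% saline against McFarland standard, swabbed evenly onto nutrient agar; sterile filter-paper discs set equidistant and loaded with equal volumes of drug at varying amounts; zone of inhibition measured after 24 h at 37 °C; ciprofloxacin reference.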
# [2] = system: Pseudomonas aeruginosa; experiment: Antimicrobial activity against Pseudomonas aeruginosa at 5 ug after 24 hrs by disk diffusion method; type: functional; details: read-out: IZ; procedure, shortened: as §1
# [3] = system: Klebsiella pneumoniae; experiment: Antimicrobial activity against Klebsiella pneumoniae at 5 ug after 24 hrs by disk diffusion method; type: functional; details: read-out: IZ; procedure, shortened: as §1
# [4] = system: Bacillus subtilis; experiment: Antimicrobial activity against Bacillus subtilis at 25 ug after 24 hrs by disk diffusion method; type: functional; details: read-out: IZ; procedure, shortened: as §1
# [5] = system: Escherichia coli; experiment: Antimicrobial activity against Escherichia coli by broth microdilution assay; type: functional
# Procedure, shortened: (§2)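 Broth microdilution per NCCLS 1997 in 96-well plate; final inoculum 10^5 cfu/mL; incubated 35.7 °C in air 18–20 h; MIC read as lowest concentration with no visible growth.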
# [6] = system: Klebsiella pneumoniae; experiment: Antimicrobial activity against Klebsiella pneumoniae at 25 ug after 24 hrs by disk diffusion method; type: functional; details: read-out: IZ; procedure, shortened: as §1
# [7] = system: Staphylococcus aureus; experiment: Antimicrobial activity against Staphylococcus aureus by broth microdilution assay; type: functional; procedure, shortened: as §2
# [8] = system: Bacillus subtilis; experiment: Antimicrobial activity against Bacillus subtilis at 10 ug after 24 hrs by disk diffusion method; type: functional; details: read-out: IZ; procedure, shortened: as §1
# [9] = system: Staphylococcus aureus; experiment: Antimicrobial activity against Staphylococcus aureus at 20 ug after 24 hrs by disk diffusion method; type: functional; details: read-out: IZ; procedure, shortened: as §1
# [10] = system: Escherichia coli; experiment: Inhibition of DNA gyrase gene expression in Escherichia coli assessed as decrease in band intensity by RT-PCR amplification
# Procedure, shortened: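 E. coli treated with drug; total RNA from cells sampled up to 24 h; 2 µg RNA to cDNA with MMLV reverse transcriptase; gyrase gene PCR (94 °C 4 min initial denaturation, 72 °C 7 min final extension); products on agarose gel, band intensity normalized to GAPDH; untreated cells as negative control.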
# [11] = system: Salmonella typhimurium; experiment: Antimicrobial activity against Salmonella Typhimurium at 20 ug after 24 hrs by disk diffusion method; type: functional, Salmonella enterica subsp. enterica serovar Typhimurium; details: Salmonella enterica, read-out: IZ; procedure, shortened: as §1
# [12] = Inhibition of DNA gyrase assessed as conversion of relaxed pBR322 to supercoiled form
# Procedure, shortened: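 Supercoiling in 15 µL reactions: gyrase assay buffer, 150 ng relaxed pBR322, 2–3 µL purified DNA gyrase, 3 h at 37 °C (E. coli); stopped with 50% glycerol/0.25% bromophenol blue; 1% agarose in 1× TBE pH 8.3, 90 V 3 h; ethidium bromide stain; supercoiled band brightness by densitometry. Ciprofloxacin comparator.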
# [13] = system: Bacillus subtilis; experiment: Antimicrobial activity against Bacillus subtilis at 15 ug after 24 hrs by disk diffusion method; type: functional; details: read-out: IZ; procedure, shortened: as §1
# [14] = Inhibition of DNA gyrase assessed as pBR322 DNA relaxation at 5 uM
# Procedure, shortened: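 Relaxation without ATP: gyrase (60 nM) with supercoiled pBR322 DNA (6 nM) and drug at […] for 1 h at 37 °C; relaxation judged by gel. Ciprofloxacin, novobiocin and nalidixic acid comparators.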
# [15] = system: Pseudomonas aeruginosa; experiment: Antimicrobial activity against Pseudomonas aeruginosa at 20 ug after 24 hrs by disk diffusion method; type: functional; details: read-out: IZ; procedure, shortened: as §1
# [16] = system: Klebsiella pneumoniae; experiment: Antimicrobial activity against Klebsiella pneumoniae at 20 ug after 24 hrs by disk diffusion method; type: functional; details: read-out: IZ; procedure, shortened: as §1
# [17] = system: Pseudomonas aeruginosa; experiment: Antimicrobial activity against Pseudomonas aeruginosa by broth microdilution assay; type: functional; procedure, shortened: as §2
# [18] = system: Staphylococcus aureus; experiment: Antimicrobial activity against Staphylococcus aureus at 10 ug after 24 hrs by disk diffusion method; type: functional; details: read-out: IZ; procedure, shortened: as §1
# [19] = system: Staphylococcus aureus; experiment: Antimicrobial activity against Staphylococcus aureus at 25 ug after 24 hrs by disk diffusion method; type: functional; details: read-out: IZ; procedure, shortened: as §1
# [20] = system: Staphylococcus aureus; experiment: Antimicrobial activity against Staphylococcus aureus at 5 ug after 24 hrs by disk diffusion method; type: functional; details: read-out: IZ; procedure, shortened: as §1
# [21] = system: Escherichia coli; experiment: Antimicrobial activity against Escherichia coli at 20 ug after 24 hrs by disk diffusion method; type: functional; details: read-out: IZ; procedure, shortened: as §1
# [22] = system: Pseudomonas aeruginosa; experiment: Antimicrobial activity against Pseudomonas aeruginosa at 15 ug after 24 hrs by disk diffusion method; type: functional; details: read-out: IZ; procedure, shortened: as §1
# [23] = system: Pseudomonas aeruginosa; experiment: Antimicrobial activity against Pseudomonas aeruginosa at 10 ug after 24 hrs by disk diffusion method; type: functional; details: read-out: IZ; procedure, shortened: as §1
# [24] = system: Salmonella typhimurium; experiment: Antimicrobial activity against Salmonella Typhimurium at 15 ug after 24 hrs by disk diffusion method; type: functional, Salmonella enterica subsp. enterica serovar Typhimurium; details: Salmonella enterica, read-out: IZ; procedure, shortened: as §1
# [25] = system: Bacillus subtilis; experiment: Antimicrobial activity against Bacillus subtilis at 20 ug after 24 hrs by disk diffusion method; type: functional; details: read-out: IZ; procedure, shortened: as §1
# [26] = system: Salmonella typhi; experiment: Antimicrobial activity against Salmonella typhi by broth microdilution assay; type: functional, Salmonella enterica subsp. enterica serovar Typhi; details: Salmonella enterica
# Procedure, shortened: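 Broth microdilution in 96-well plates following the NCCLS 1997 protocol. Final inoculum was 10^5 cfu/mL, with a control organism run alongside. Plates were incubated at 35.7 °C in air for 18–20 h. MIC is the lowest concentration with no visible growth.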
# [27] = system: Bacillus subtilis; experiment: Antimicrobial activity against Bacillus subtilis by broth microdilution assay; type: functional; procedure, shortened: as §2
# [28] = system: Salmonella typhimurium; experiment: Antimicrobial activity against Salmonella Typhimurium at 10 ug after 24 hrs by disk diffusion method; type: functional, Salmonella enterica subsp. enterica serovar Typhimurium; details: Salmonella enterica, read-out: IZ; procedure, shortened: as §1
# [29] = system: Escherichia coli; experiment: Antimicrobial activity against Escherichia coli at 5 ug after 24 hrs by disk diffusion method; type: functional; details: read-out: IZ; procedure, shortened: as §1
# [30] = system: Salmonella typhimurium; experiment: Antimicrobial activity against Salmonella Typhimurium at 25 ug after 24 hrs by disk diffusion method; type: functional, Salmonella enterica subsp. enterica serovar Typhimurium; details: Salmonella enterica, read-out: IZ; procedure, shortened: as §1
# [31] = system: Salmonella typhimurium; experiment: Antimicrobial activity against Salmonella Typhimurium at 5 ug after 24 hrs by disk diffusion method; type: functional, Salmonella enterica subsp. enterica serovar Typhimurium; details: Salmonella enterica, read-out: IZ; procedure, shortened: as §1
# [32] = system: Staphylococcus aureus; experiment: Antimicrobial activity against Staphylococcus aureus at 15 ug after 24 hrs by disk diffusion method; type: functional; details: read-out: IZ; procedure, shortened: as §1
# [33] = system: Escherichia coli; experiment: Antimicrobial activity against Escherichia coli at 25 ug after 24 hrs by disk diffusion method; type: functional; details: read-out: IZ; procedure, shortened: as §1
# [34] = system: Pseudomonas aeruginosa; experiment: Antimicrobial activity against Pseudomonas aeruginosa at 25 ug after 24 hrs by disk diffusion method; type: functional; details: read-out: IZ; procedure, shortened: as §1
# [35] = system: Klebsiella pneumoniae; experiment: Antimicrobial activity against Klebsiella pneumoniae by broth microdilution assay; type: functional; procedure, shortened: as §2
# [36] = system: Escherichia coli; experiment: Antimicrobial activity against Escherichia coli at 15 ug after 24 hrs by disk diffusion method; type: functional; details: read-out: IZ; procedure, shortened: as §1
# [37] = system: Escherichia coli; experiment: Antimicrobial activity against Escherichia coli at 10 ug after 24 hrs by disk diffusion method; type: functional; details: read-out: IZ; procedure, shortened: as §1
# [38] = system: Klebsiella pneumoniae; experiment: Antimicrobial activity against Klebsiella pneumoniae at 15 ug after 24 hrs by disk diffusion method; type: functional; details: read-out: IZ; procedure, shortened: as §1
smiles,measurement,setting,value
COc1ccc2c(c1)C(c1ccccc1)[C@@H]1Cn3cccc3[C@@H]1N2 (some centres undefined),zone of inhibition at 10 µg/disc,[1],14 mm
same,zone of inhibition at 5 µg/disc,[2],24 mm
same,zone of inhibition at 5 µg/disc,[3],10 mm
same,zone of inhibition at 25 µg/disc,[4],11 mm
same,MIC50,[5],0.125 µg/mL
same,MIC90,[5],0.25 µg/mL
same,zone of inhibition at 25 µg/disc,[6],26 mm
same,MIC50,[7],0.5 µg/mL
same,MIC90,[7],0.5 µg/mL
same,zone of inhibition at 10 µg/disc,[8],8 mm
same,zone of inhibition at 20 µg/disc,[9],30 mm
same,Activity,[10],Active
same,zone of inhibition at 20 µg/disc,[11],22 mm
same,Activity,[12],Active
same,zone of inhibition at 15 µg/disc,[13],9 mm
same,Activity,[14],inactive
same,zone of inhibition at 20 µg/disc,[15],34 mm
same,zone of inhibition at 20 µg/disc,[16],24 mm
same,MIC50,[17],0.125 µg/mL
same,MIC90,[17],1 µg/mL
same,zone of inhibition at 10 µg/disc,[18],24 mm
same,zone of inhibition at 25 µg/disc,[19],36 mm
same,zone of inhibition at 5 µg/disc,[20],20 mm
same,zone of inhibition at 20 µg/disc,[21],22 mm
same,zone of inhibition at 15 µg/disc,[22],28 mm
same,zone of inhibition at 10 µg/disc,[23],26 mm
same,zone of inhibition at 15 µg/disc,[24],18 mm
same,zone of inhibition at 20 µg/disc,[25],10 mm
same,MIC50,[26],0.06 µg/mL
same,MIC90,[26],0.15 µg/mL
same,MIC50,[27],0.3 µg/mL
same,MIC90,[27],2 µg/mL
same,zone of inhibition at 10 µg/disc,[28],16 mm
same,zone of inhibition at 5 µg/disc,[29],12 mm
same,zone of inhibition at 25 µg/disc,[30],24 mm
same,zone of inhibition at 5 µg/disc,[31],10 mm
same,zone of inhibition at 15 µg/disc,[32],26 mm
same,zone of inhibition at 25 µg/disc,[33],23 mm
same,zone of inhibition at 25 µg/disc,[34],36 mm
same,MIC50,[35],0.25 µg/mL
same,MIC90,[35],2 µg/mL
same,zone of inhibition at 15 µg/disc,[36],16 mm
same,zone of inhibition at 10 µg/disc,[37],14 mm
same,zone of inhibition at 15 µg/disc,[38],16 mm
